ChEMBL document CHEMBL1140864, “The synthesis of ursolic acid derivatives with cytotoxic activity and the investigation of their preliminary mechanism of action” (Bioorg Med Chem, 2009)

Tests used:
HeLa [1] = assay: Antiproliferative activity against human HeLa cells after 96 hrs by MTT assay; format: functional, cell-based
In short: (§1)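 Cells grown in RPMI 1640 with 10% FBS and penicillin/streptomycin at […] °C, 5% CO2. Trypsinised cells seeded at 1.0–2.0 × 10³ per well overnight, then exposed to a concentration range in medium for 96 h. MTT (1 mg/mL) added for 4 h, formazan dissolved in DMSO, read at 490 nm. IC50 is the concentration that cuts cell number to 50%; at least three repeats.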

HeLa [2] = assay: Antiproliferative activity against human HeLa cells at 10 uM after 96 hrs by MTT assay; format: functional
In short: (§2)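 Same MTT set-up (RPMI 1640/10% FBS, 1.0–2.0 × 10³ cells per well, 96 h exposure, 4 h MTT, formazan in DMSO read at 490 nm). Value is the percent inhibition at a single 10 µM concentration. Experiments repeated at least three times.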

SK-OV-3 [3] = assay: Antiproliferative activity against human SKOV3 cells at 10 uM after 96 hrs by MTT assay; format: functional; conditions: SK-OV-3, 96 h; in short: as §2
BGC-823 [4] = assay: Antiproliferative activity against human BGC823 cells at 10 uM after 96 hrs by MTT assay; format: functional; conditions: BGC-823, 96 h; in short: as §2
SK-OV-3 [5] = assay: Antiproliferative activity against human SKOV3 cells after 96 hrs by MTT assay; format: functional, cell-based; conditions: SK-OV-3, 96 h; in short: as §1
BGC-823 [6] = assay: Antiproliferative activity against human BGC823 cells after 96 hrs by MTT assay; format: functional, cell-based; conditions: BGC-823, 96 h; in short: as §1
HeLa [7] = assay: Cell cycle arrest in human HeLa cells by accumulation at S phase at 5.0 uM after 24 hrs using PI staining by flow cytometry; format: functional
In short: (§3)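 HeLa cells exposed for 24 h to 2.5, 5.0 or 10.0 µM; vehicle control 0.1% DMSO. Cellular DNA stained with propidium iodide, and cell-cycle phase fractions measured by flow cytometry. Experiments done three times.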

HeLa [8] = assay: Cell cycle arrest in human HeLa cells by accumulation at S phase at 2.5 uM after 24 hrs using PI staining by flow cytometry; format: functional; in short: as §3
HeLa [9] = assay: Induction of apoptosis in human HeLa cells assessed as apoptotic cells at 10 uM by flow cytometry; format: functional
In short: (§4)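 HeLa cells given 2.5, 5.0 or 10.0 µM and stained with propidium iodide. Apoptotic cells counted by flow cytometry as nuclei with sub-diploid DNA content, the region below the G1 peak; untreated cells served as control. Run three times.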

HeLa [10] = assay: Cell cycle arrest in human HeLa cells by accumulation at G2/M phase at 2.5 uM after 24 hrs using PI staining by flow cytometry; format: functional; in short: as §3
HeLa [11] = assay: Cell cycle arrest in human HeLa cells by accumulation at G1 phase at 10.0 uM after 24 hrs using PI staining by flow cytometry; format: functional; in short: as §3
HeLa [12] = assay: Cell cycle arrest in human HeLa cells by accumulation at G2/M phase at 5.0 uM after 24 hrs using PI staining by flow cytometry; format: functional; in short: as §3
HeLa [13] = assay: Induction of apoptosis in human HeLa cells assessed as DNA fragmentation after 24 hrs by agarose gel electrophoresis; format: functional, cell-based
In short: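 HeLa cells treated for 24 h, washed twice in PBS and lysed in 100 mM NaCl, 10 mM Tris–HCl pH 8.0, 25 mM EDTA, 0.1 mg/ml proteinase K at 50 °C for 12 h. DNA taken through phenol/chloroform/isoamyl alcohol and chloroform/isoamyl alcohol extraction, centrifuged at 12,000g for 30 min, then run on an agarose gel to look for laddering.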

HeLa [14] = assay: Cell cycle arrest in human HeLa cells by accumulation at G2/M phase at 10.0 uM after 24 hrs using PI staining by flow cytometry; format: functional; in short: as §3
HeLa [15] = assay: Cell cycle arrest in human HeLa cells by accumulation at G1 phase at 5.0 uM after 24 hrs using PI staining by flow cytometry; format: functional; in short: as §3
HeLa [16] = assay: Cell cycle arrest in human HeLa cells by accumulation at G1 phase at 2.5 uM after 24 hrs using PI staining by flow cytometry; format: functional; in short: as §3
HeLa [17] = assay: Induction of apoptosis in human HeLa cells assessed as sub-diploid DNA content after 24 hrs by flow cytometry; format: functional, cell-based; in short: as §4
HeLa [18] = assay: Cell cycle arrest in human HeLa cells by accumulation at S phase at 10.0 uM after 24 hrs using PI staining by flow cytometry; format: functional; in short: as §3

Row | IC50 (HeLa [1]) | IC50 (BGC-823 [6]) | SMILES | inhibition at 10 µM (HeLa [2]) | inhibition at 10 µM (BGC-823 [4]) | other results
1 | > 10 µM | – | COC(=O)C(Cc1ccccc1)NC(=O)[C@]12CC[C@@H](C)[C@H](C)[C@H]1C1=CC[C@@H]3[C@@]4(C)CC[C@H](OC(C)=O)C(C)(C)[C@@H]4CC[C@@]3(C)[C@]1(C)CC2 (stereo not given in full) | 32.9% | – | –
2 | 1.13 µM | > 10 µM | CC(=O)OCCNC(=O)[C@]12CC[C@@H](C)[C@H](C)[C@H]1C1=CC[C@@H]3[C@@]4(C)CC[C@H](OC(C)=O)C(C)(C)[C@@H]4CC[C@@]3(C)[C@]1(C)CC2 | 73.5% | 42% | inhibition at 10 µM (SK-OV-3 [3]): 54.8%; Activity (HeLa [7]): 45.9%; Activity (HeLa [8]): 49.8%; Activity (HeLa [9]): 35.3%; Activity (HeLa [10]): 9.2%; Activity (HeLa [11]): 51.1%; Activity (HeLa [12]): 12.3%; Activity (HeLa [13]): Dose-dependent effect; Activity (HeLa [14]): 4.2%; Activity (HeLa [15]): 41.8%; Activity (HeLa [16]): 41.1%; IC50 (SK-OV-3 [5]): 6.09 µM; Activity (HeLa [17]): Dose-dependent effect; Activity (HeLa [18]): 44.8%
3 | > 10 µM | – | C[C@H]1[C@H](C)CC[C@]2(C(=O)NC(CO)C(=O)O)CC[C@]3(C)C(=CC[C@@H]4[C@@]5(C)CC[C@H](O)C(C)(C)[C@@H]5CC[C@]43C)[C@H]12 (stereo not given in full) | 16.8% | – | –
4 | > 10 µM | – | CCC(C)C(NC(=O)[C@]12CC[C@@H](C)[C@H](C)[C@H]1C1=CC[C@@H]3[C@@]4(C)CC[C@H](OC(C)=O)C(C)(C)[C@@H]4CC[C@@]3(C)[C@]1(C)CC2)C(=O)OC (stereo not given in full) | 15.9% | – | –
5 | 4.3 µM | > 10 µM | COC(=O)C(CO)NC(=O)[C@]12CC[C@@H](C)[C@H](C)[C@H]1C1=CC[C@@H]3[C@@]4(C)CC[C@H](OC(C)=O)C(C)(C)[C@@H]4CC[C@@]3(C)[C@]1(C)CC2 (stereo not given in full) | 59.9% | 15.7% | –
6 | 1.63 µM | – | CC(=O)O[C@H]1CC[C@]2(C)[C@H]3CC=C4[C@@H]5[C@@H](C)[C@H](C)CC[C@]5(C(=O)Nc5ccccc5CO)CC[C@@]4(C)[C@]3(C)CC[C@H]2C1(C)C | 77.5% | – | –
7 | > 10 µM | – | CC(=O)O[C@H]1CC[C@]2(C)[C@H]3CC=C4[C@@H]5[C@@H](C)[C@H](C)CC[C@]5(C(=O)O)CC[C@@]4(C)[C@]3(C)CC[C@H]2C1(C)C [O-ACETYLURSOLIC ACID] | 37.8% | – | –
8 | > 10 µM | – | CCC(C)C(NC(=O)[C@]12CC[C@@H](C)[C@H](C)[C@H]1C1=CC[C@@H]3[C@@]4(C)CC[C@H](O)C(C)(C)[C@@H]4CC[C@@]3(C)[C@]1(C)CC2)C(=O)O (stereo not given in full) | 16.8% | – | inhibition at 10 µM (SK-OV-3 [3]): 5.01%; IC50 (SK-OV-3 [5]): > 10 µM
9 | > 10 µM | – | C[C@H]1[C@H](C)CC[C@]2(C(=O)NCC(=O)O)CC[C@]3(C)C(=CC[C@@H]4[C@@]5(C)CC[C@H](O)C(C)(C)[C@@H]5CC[C@]43C)[C@H]12 | 15.6% | – | –

Continued, molecule first:

Row | SMILES | IC50 (HeLa [1]) | IC50 (BGC-823 [6]) | inhibition at 10 µM (HeLa [2]) | inhibition at 10 µM (BGC-823 [4]) | other results
10 | CC(=O)O[C@H]1CC[C@]2(C)[C@H]3CC=C4[C@@H]5[C@@H](C)[C@H](C)CC[C@]5(C(=O)NC(C)CO)CC[C@@]4(C)[C@]3(C)CC[C@H]2C1(C)C (stereo not given in full) | 5.44 µM | – | 58.4% | – | –
11 | C[C@H]1[C@H](C)CC[C@]2(C(=O)NC(Cc3ccccc3)C(=O)O)CC[C@]3(C)C(=CC[C@@H]4[C@@]5(C)CC[C@H](O)C(C)(C)[C@@H]5CC[C@]43C)[C@H]12 (stereo not given in full) | > 10 µM | – | 27.5% | – | –
12 | CC(=O)OCc1ccccc1NC(=O)[C@]12CC[C@@H](C)[C@H](C)[C@H]1C1=CC[C@@H]3[C@@]4(C)CC[C@H](OC(C)=O)C(C)(C)[C@@H]4CC[C@@]3(C)[C@]1(C)CC2 | > 10 µM | > 10 µM | 30.5% | 13% | inhibition at 10 µM (SK-OV-3 [3]): 1.19%; IC50 (SK-OV-3 [5]): > 10 µM
13 | C[C@H]1[C@H](C)CC[C@]2(C(=O)O)CC[C@]3(C)C(=CC[C@@H]4[C@@]5(C)CC[C@H](O)C(C)(C)[C@@H]5CC[C@]43C)[C@H]12 [URSOLIC ACID] | > 10 µM | > 10 µM | 12.4% | 10.2% | inhibition at 10 µM (SK-OV-3 [3]): 9.06%; IC50 (SK-OV-3 [5]): > 10 µM
14 | CC(=O)O[C@H]1CC[C@]2(C)[C@H]3CC=C4[C@@H]5[C@@H](C)[C@H](C)CC[C@]5(C(=O)NCCO)CC[C@@]4(C)[C@]3(C)CC[C@H]2C1(C)C | 10.8 µM | – | 50.3% | – | –
15 | C[C@H]1[C@H](C)CC[C@]2(C(=O)NC(Cc3ccc(O)cc3)C(=O)O)CC[C@]3(C)C(=CC[C@@H]4[C@@]5(C)CC[C@H](O)C(C)(C)[C@@H]5CC[C@]43C)[C@H]12 (stereo not given in full) | > 10 µM | – | 23.6% | – | –
16 | CC(O)C(NC(=O)[C@]12CC[C@@H](C)[C@H](C)[C@H]1C1=CC[C@@H]3[C@@]4(C)CC[C@H](O)C(C)(C)[C@@H]4CC[C@@]3(C)[C@]1(C)CC2)C(=O)O (stereo not given in full) | > 10 µM | – | 22% | – | –
17 | COC(=O)C(Cc1ccc(O)cc1)NC(=O)[C@]12CC[C@@H](C)[C@H](C)[C@H]1C1=CC[C@@H]3[C@@]4(C)CC[C@H](OC(C)=O)C(C)(C)[C@@H]4CC[C@@]3(C)[C@]1(C)CC2 (stereo not given in full) | 9.04 µM | > 10 µM | 51.5% | 41.6% | –
18 | CC(=O)OCC(C)NC(=O)[C@]12CC[C@@H](C)[C@H](C)[C@H]1C1=CC[C@@H]3[C@@]4(C)CC[C@H](OC(C)=O)C(C)(C)[C@@H]4CC[C@@]3(C)[C@]1(C)CC2 (stereo not given in full) | 2.62 µM | 8.3 µM | 69.3% | 56.3% | inhibition at 10 µM (SK-OV-3 [3]): 70.5%; Activity (HeLa [7]): 44.8%; Activity (HeLa [8]): 39.4%; Activity (HeLa [9]): 32.5%; Activity (HeLa [10]): 13.6%; Activity (HeLa [11]): 36.7%; Activity (HeLa [12]): 8.5%; Activity (HeLa [13]): Dose-dependent effect; Activity (HeLa [14]): 9.3%; Activity (HeLa [15]): 46.7%; Activity (HeLa [16]): 47%; IC50 (SK-OV-3 [5]): 2.24 µM; Activity (HeLa [17]): Dose-dependent effect; Activity (HeLa [18]): 54%
19 | COC(=O)CNC(=O)[C@]12CC[C@@H](C)[C@H](C)[C@H]1C1=CC[C@@H]3[C@@]4(C)CC[C@H](OC(C)=O)C(C)(C)[C@@H]4CC[C@@]3(C)[C@]1(C)CC2 | 4.86 µM | > 10 µM | 61.7% | 17.9% | –
20 | COC(=O)C(NC(=O)[C@]12CC[C@@H](C)[C@H](C)[C@H]1C1=CC[C@@H]3[C@@]4(C)CC[C@H](OC(C)=O)C(C)(C)[C@@H]4CC[C@@]3(C)[C@]1(C)CC2)C(C)O (stereo not given in full) | 6.86 µM | – | 55.9% | – | –
21 | CC(=O)O[C@H]1C(=O)[C@@]2(C)[C@H]([C@H](OC(=O)c3ccccc3)[C@]3(O)C[C@H](OC(=O)[C@H](O)[C@@H](NC(=O)c4ccccc4)c4ccccc4)C(C)=C1C3(C)C)[C@]1(OC(C)=O)CO[C@@H]1C[C@@H]2O [PACLITAXEL] | – | 0.016 µM | – | – | IC50 (SK-OV-3 [5]): 0.001 µM
